Experimental data from ChEMBL document CHEMBL4622978, “Tumor-Activated Benzothiazole Inhibitors of Stearoyl-CoA Desaturase” (J Med Chem, 2020).
Each block holds one compound with its values, some of them ahead of it. The source made the active and inactive calls. No cut-off for these calls is given here.

Key:
[1] = Drug metabolism in human NCI-H2122 cells assessed as (R)-4-(amino(phenyl)methyl)-N-(6-hydroxybenzo[d]thiazol-2-yl)-benzamide formation at 100 nM by LC-MS/MS analysis; assay type: ADME, cell-based; settings: nci-h2122, 0.1 µM
Method in brief: (§1)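 H2122 and H1155 pLVX (empty vector) cells, 4000/well, adhered overnight. Then fresh medium with 100 nM prodrug, ±1 μM HET0016 (CYP4A/4F inhibitor), at 37 °C, 5% CO2. At varying times, cells and medium lysed and protein-precipitated with 2 volumes methanol/0.2% formic acid containing internal standard, then spun at 16,000g for 5 min. Parent and demethylated metabolite quantified by LC-MS/MS against standard curves in blank cell lysates.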

[2] = AUC in plasma of CD-1 female mouse at 10 mg/kg, ip single dose by LC-MS/MS analysis; settings: CD-1, mouse
[3] = Cmax in fat of CD-1 female mouse at 10 mg/kg, ip single dose by LC-MS/MS analysis; settings: CD-1, mouse
[4] = Cmax in plasma of CD-1 female mouse at 10 mg/kg, ip single dose by LC-MS/MS analysis; settings: CD-1, mouse
[5] = AUC in lung of CD-1 female mouse at 10 mg/kg, ip single dose by LC-MS/MS analysis; settings: CD-1, mouse
[6] = Cmax in lung of CD-1 female mouse at 10 mg/kg, ip single dose by LC-MS/MS analysis; settings: CD-1, mouse
[7] = Toxicity in normal chow diet fed nod-SCID mouse xenografted with NCI-H2122 cells assessed as effect on behavior at 10 mg/kg, ip BID for 3 weeks; assay type: organism-based; settings: in vivo, 504 h
[8] = Toxicity in fat-free diet fed nod-SCID mouse xenografted with NCI-H2122 cells assessed as effect on behavior at 20 mg/kg, ip QD for 3 weeks; assay type: organism-based; settings: in vivo, 504 h
[9] = Drug level in tumor of normal chow diet fed nod-SCID mouse xenografted with NCI-H2122 cells at 20 mg/kg, ip QD for 3 weeks and measured 3 hrs after final dose by LC-MS/MS analysis; assay type: ADME, organism-based, Neoplasm; settings: read-out: Drug uptake
Method in brief: (§2)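 Xenografted NOD-SCID mice on control or fat-free diet, dosed for three weeks, euthanized 3 h after the last dose. Plasma and tumor homogenate (3 volumes PBS) mixed with 2 volumes acetonitrile or methanol with 0.15% formic acid and internal standard, then centrifuged. Drug form quantified by LC-MS/MS against spiked blank-matrix standard curves.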

[10] = Half life in human NCI-H2122 cells at 100 nM by LC-MS/MS analysis; assay type: ADME, cell-based; method in brief: as §1
[11] = Drug metabolism in human NCI-H2122 cells assessed as (R)-4-(amino(phenyl)methyl)-N-(6-hydroxybenzo[d]thiazol-2-yl)-benzamide formation at 100 nM by in presence of CYP4F inhibitor HET0016 LC-MS/MS analysis; assay type: ADME, cell-based; settings: nci-h2122, 0.1 µM; method in brief: as §1
[12] = Toxicity in normal chow diet fed nod-SCID mouse xenografted with NCI-H2122 cells assessed as effect on appearance at 20 mg/kg, ip QD for 3 weeks; assay type: organism-based; settings: in vivo, 504 h
[13] = Toxicity in fat-free diet fed nod-SCID mouse xenografted with NCI-H2122 cells assessed as effect on appearance at 20 mg/kg, ip QD for 3 weeks; assay type: organism-based; settings: in vivo, 504 h
[14] = Toxicity in normal chow diet fed nod-SCID mouse xenografted with NCI-H2122 cells assessed as effect on behavior at 20 mg/kg, ip QD for 3 weeks; assay type: organism-based; settings: in vivo, 504 h
[15] = Half life in human NCI-H2122 cells at 100 nM in presence of CYP4F inhibitor HET0016 by LC-MS/MS analysis; assay type: ADME, cell-based; settings: with HET0016 (CYP4F inhibitor), concentration not stated; method in brief: as §1
[16] = Toxicity in fat-free diet fed nod-SCID mouse xenografted with NCI-H2122 cells assessed as body weight loss at 10 mg/kg, ip BID for 3 weeks (reference value: <5%); assay type: organism-based; settings: in vivo, 504 h
[17] = Drug level in plasma of normal chow diet fed nod-SCID mouse xenografted with NCI-H2122 cells at 20 mg/kg, ip QD for 3 weeks and measured 3 hrs after final dose by LC-MS/MS analysis; assay type: ADME, organism-based; method in brief: as §2
[18] = Half life in human NCI-H1155 cells at 100 nM by LC-MS/MS analysis; assay type: ADME, cell-based; method in brief: as §1
[19] = test system: NCI-H2122; assay: Antitumor activity against human NCI-H2122 cells xenografted in nod-SCID mouse fed normal chow diet at 10 mg/kg, ip BID for 3 weeks; assay type: functional, organism-based
Method in brief: (§3)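 Female NOD-SCID mice, 6–8 weeks, on control diet (4.1% soybean-oil fat) or fat-free diet (0.1% fat). Three days later, 5 × 10⁶ H2122 cells injected subcutaneously into the left flank. At ~100 mm³, randomized to groups of six. Dosing 10 mg/kg BID, 20 mg/kg QD, or vehicle BID (10% DMSO, 10% Kolliphor EL, 80% 50 mM lactic acid pH 3.6) for three weeks. Caliper measurements twice weekly; volume = length × width² × π/6.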

[20] = Toxicity in normal chow diet fed nod-SCID mouse xenografted with NCI-H2122 cells assessed as effect on body weight at 10 mg/kg, ip BID for 3 weeks; assay type: organism-based; settings: in vivo, 504 h
[21] = Toxicity in fat-free diet fed nod-SCID mouse xenografted with NCI-H2122 cells assessed as effect on appearance at 10 mg/kg, ip BID for 3 weeks; assay type: organism-based; settings: in vivo, 504 h
[22] = Drug metabolism in human NCI-H1155 cells assessed as (R)-4-(amino(phenyl)methyl)-N-(6-hydroxybenzo[d]thiazol-2-yl)-benzamide formation at 100 nM by LC-MS/MS analysis; assay type: ADME, cell-based; settings: nci-h1155, 0.1 µM; method in brief: as §1
[23] = test system: NCI-H2122; assay: Antitumor activity against human NCI-H2122 cells xenografted in nod-SCID mouse fed normal chow diet at 20 mg/kg, ip QD for 3 weeks; assay type: functional, organism-based; method in brief: as §3
[24] = Toxicity in fat-free diet fed nod-SCID mouse xenografted with NCI-H2122 cells assessed as effect on behavior at 10 mg/kg, ip BID for 3 weeks; assay type: organism-based; settings: in vivo, 504 h
[25] = Drug level in tumor of fat-free diet fed nod-SCID mouse xenografted with NCI-H2122 cells at 20 mg/kg, ip QD for 3 weeks and measured 3 hrs after final dose by LC-MS/MS analysis; assay type: ADME, organism-based, Neoplasm; settings: read-out: Drug uptake; method in brief: as §2
[26] = Toxicity in normal chow diet fed nod-SCID mouse xenografted with NCI-H2122 cells assessed as body weight loss at 10 mg/kg, ip BID for 3 weeks (reference value: <5%); assay type: organism-based; settings: in vivo, 504 h
[27] = test system: NCI-H2122; assay: Antitumor activity against human NCI-H2122 cells xenografted in nod-SCID mouse fed fat-free diet at 10 mg/kg, ip BID for 3 weeks; assay type: functional, organism-based; method in brief: as §3
[28] = Toxicity in normal chow diet fed nod-SCID mouse xenografted with NCI-H2122 cells assessed as effect on body weight at 20 mg/kg, ip QD for 3 weeks; assay type: organism-based; settings: in vivo, 504 h
[29] = Toxicity in normal chow diet fed nod-SCID mouse xenografted with NCI-H2122 cells assessed as effect on appearance at 10 mg/kg, ip BID for 3 weeks; assay type: organism-based; settings: in vivo, 504 h
[30] = Drug level in plasma of fat-free diet fed nod-SCID mouse xenografted with NCI-H2122 cells at 20 mg/kg, ip QD for 3 weeks and measured 3 hrs after final dose by LC-MS/MS analysis; assay type: ADME, organism-based; method in brief: as §2
[31] = Toxicity in fat-free diet fed nod-SCID mouse xenografted with NCI-H2122 cells assessed as body weight loss at 20 mg/kg, ip QD for 3 weeks (reference value: <5%); assay type: organism-based; settings: in vivo, 504 h
[32] = Toxicity in fat-free diet fed nod-SCID mouse xenografted with NCI-H2122 cells assessed as effect on body weight at 20 mg/kg, ip QD for 3 weeks; assay type: organism-based; settings: in vivo, 504 h
[33] = test system: NCI-H2122; assay: Antitumor activity against human NCI-H2122 cells xenografted in nod-SCID mouse fed fat-free diet at 20 mg/kg, ip QD for 3 weeks; assay type: functional, organism-based; method in brief: as §3
[34] = Toxicity in normal chow diet fed nod-SCID mouse xenografted with NCI-H2122 cells assessed as body weight loss at 20 mg/kg, ip QD for 3 weeks (reference value: <5%); assay type: organism-based; settings: in vivo, 504 h
[35] = Toxicity in fat-free diet fed nod-SCID mouse xenografted with NCI-H2122 cells assessed as effect on body weight at 10 mg/kg, ip BID for 3 weeks; assay type: organism-based; settings: in vivo, 504 h
[36] = AUC in fat of CD-1 female mouse at 10 mg/kg, ip single dose by LC-MS/MS analysis; settings: CD-1, mouse
[37] = Drug level in tumor of nod-SCID mouse xenografted with human NCI-H2122 cells at 20 mg/kg, ip single dose and measured after 7 hrs by LC-MS/MS analysis; settings: read-out: Drug uptake

AUC at 504 h [2]: 0.6 µM·h
Cmax [3]: 90 µM
Cmax [4]: 0.3 µM
AUC at 504 h [5]: 2.6 µM·h
Cmax [6]: 0.9 µM
SMILES: COc1ccc2nc(NC(=O)c3ccc(C(=O)c4ccccc4)cc3)sc2c1

AUC at 504 h [2]: 9.6 µM·h
Cmax [3]: 120 µM
AUC at 504 h [36]: 70 µM·h
Cmax [4]: 11 µM
AUC at 504 h [5]: 17 µM·h
Cmax [6]: 26 µM
SMILES: COc1ccc2nc(NC(=O)c3ccc(C(O)c4ccccn4)cc3)sc2c1 (racemic)

Second part, the compound before the results:

SMILES: N[C@H](c1ccccc1)c1ccc(C(=O)Nc2nc3ccccc3s2)cc1
Drug metabolism [1]: Metabolite_Detected

SMILES: COc1ccc2nc(NC(=O)c3ccc([C@H](N)c4ccccc4)cc3)sc2c1
AUC at 504 h [2]: 1.6 µM·h
Activity [7]: Non-Toxic
Activity [8]: Non-Toxic
concentration at 3 h [9]: > 5 µM
half-life at 0.1 µM [10]: 19 h
Drug metabolism [11]: Metabolite_Notdetected
Activity [12]: Non-Toxic
Activity [13]: Non-Toxic
Activity [14]: Non-Toxic
half-life at 0.1 µM [15]: > 48 h
Activity [16]: 17%
concentration at 3 h [17]: > 5 µM
half-life at 0.1 µM [18]: > 48 h
Activity [19]: Active
Cmax [4]: 0.9 µM
Activity [20]: Non-Toxic
Activity [21]: Non-Toxic
Drug metabolism [22]: Metabolite_Notdetected
Activity [23]: Active
Activity [24]: Non-Toxic
concentration at 3 h [25]: > 5 µM
Activity [26]: 13%
Activity [27]: Active
Activity [28]: Non-Toxic
Activity [29]: Non-Toxic
concentration at 3 h [30]: > 5 µM
Activity [31]: 7%
Activity [32]: Non-Toxic
Drug metabolism [1]: Metabolite_Detected
Activity [33]: Active
Activity [34]: 5%
Activity [35]: Non-Toxic

SMILES: COc1ccc2nc(NC(=O)c3ccc(C(N)c4ccccc4)cc3)sc2c1 (racemic)
AUC at 504 h [2]: 3 µM·h
Cmax [3]: 94 µM
AUC at 504 h [36]: 77 µM·h
Cmax [4]: 1.5 µM
concentration at 7 h [37]: 7 µM
AUC at 504 h [5]: 160 µM·h
Cmax [6]: 61 µM
